Laboratory results: ChEMBL document CHEMBL3271992, “Synthesis of 4-alkyl and 4-(beta-alkylvinyl) derivatives of primaquine as potential antimalarials” (J Med Chem, 1979)
Activity calls are given as the source filed them. The rule behind the calls is not given here.

Assays:
Leishmania donovani = assay: Antileishmanial activity against Leishmania donovani infected in hamster; format: functional, organism-based
[1] = test system: Plasmodium berghei yoelii; assay: Antimalarial activity against sporozoite stage of Plasmodium berghei yoelii infected in mouse assessed as survival at 10 mg/kg, sc after 30 days; format: functional, organism-based; parameters: dose 10 mg/kg
Method in brief: (§1)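 Mice infected with P. berghei yoelii (sporozoite challenge) were dosed on the day of challenge, in groups of five, either orally or subcutaneously at several dose levels. Compound was dissolved or suspended in 0.5% hydroxyethylcellulose–0.1% Tween 80. Prophylactic activity was read as survival of treated mice to 30 days, reported as cures per number treated, with toxic deaths noted.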

Plasmodium cynomolgi [2] = assay: Antimalarial activity against Plasmodium cynomolgi infected in rhesus monkey assessed as infection cure at 1 mg/kg administered via stomach tube once daily for 7 days with 2.5 mg of base/kg of chloroquine; format: functional, organism-based; parameters: dose 1 mg/kg
Plasmodium cynomolgi [3] = assay: Antimalarial activity against Plasmodium cynomolgi infected in rhesus monkey assessed as infection cure at 0.5 mg/kg administered via stomach tube once daily for 7 days with 2.5 mg of base/kg of chloroquine; format: functional, organism-based; parameters: dose 0.5 mg/kg
Plasmodium cynomolgi [4] = assay: Antimalarial activity against Plasmodium cynomolgi infected in rhesus monkey assessed as time duration between end of treatment and relapse at 0.5 mg/kg administered via stomach tube once daily for 7 days with 2.5 mg of base/kg of chloroquine1; format: functional
Plasmodium cynomolgi [5] = assay: Antimalarial activity against Plasmodium cynomolgi infected in rhesus monkey assessed as time duration between end of treatment and relapse at 1 mg/kg administered via stomach tube once daily for 7 days with 2.5 mg of base/kg of chloroquine1; format: functional
Plasmodium berghei [6] = assay: Antimalarial activity against blood schizont stage of Plasmodium berghei infected in mouse assessed as mean survival time at 80 mg/kg (reference value: 6.2 +/- 0.5 days); format: functional
Plasmodium berghei [7] = assay: Antimalarial activity against blood schizont stage of Plasmodium berghei infected in mouse assessed as mean survival time at 20 mg/kg (reference value: 6.2 +/- 0.5 days); format: functional
Plasmodium berghei [8] = assay: Antimalarial activity against blood schizont stage of Plasmodium berghei infected in mouse assessed as mean survival time at 40 mg/kg (reference value: 6.2 +/- 0.5 days); format: functional
[9] = test system: Plasmodium berghei yoelii; assay: Antimalarial activity against sporozoite stage of Plasmodium berghei yoelii infected in mouse assessed as survival at 2.5 mg/kg, sc after 30 days; format: functional, organism-based; parameters: dose 2.5 mg/kg; method in brief: as §1
[10] = test system: Plasmodium berghei yoelii; assay: Antimalarial activity against sporozoite stage of Plasmodium berghei yoelii infected in mouse assessed as survival at 2.5 mg/kg, po after 30 days; format: functional, organism-based; parameters: dose 2.5 mg/kg; method in brief: as §1
Plasmodium berghei [11] = assay: Antimalarial activity against blood schizont stage of Plasmodium berghei infected in mouse assessed as mean survival time at 320 mg/kg (reference value: 6.2 +/- 0.5 days); format: functional
Plasmodium berghei [12] = assay: Antimalarial activity against blood schizont stage of Plasmodium berghei infected in mouse assessed as mean survival time at 640 mg/kg (reference value: 6.2 +/- 0.5 days); format: functional
Plasmodium berghei [13] = assay: Antimalarial activity against blood schizont stage of Plasmodium berghei infected in mouse assessed as mean survival time at 160 mg/kg (reference value: 6.2 +/- 0.5 days); format: functional
Mus musculus [14] = assay: Toxicity in mouse infected with Plasmodium berghei assessed as death at 320 mg/kg after 2 to 5 days; format: organism-based; parameters: dose 320 mg/kg; conditions: in vivo
Mus musculus [15] = assay: Toxicity in mouse infected with Plasmodium berghei assessed as death at 640 mg/kg after 2 to 5 days; format: organism-based; parameters: dose 640 mg/kg; conditions: in vivo
Plasmodium cynomolgi [16] = assay: Antimalarial activity against Plasmodium cynomolgi infected in rhesus monkey assessed as infection cure at 0.25 mg/kg administered via stomach tube once daily for 7 days with 2.5 mg of base/kg of chloroquine; format: functional, organism-based; parameters: dose 0.25 mg/kg
Plasmodium cynomolgi [17] = assay: Antimalarial activity against Plasmodium cynomolgi infected in rhesus monkey assessed as time duration between end of treatment and relapse at 0.25 mg/kg administered via stomach tube once daily for 7 days with 2.5 mg of base/kg of chloroquine1; format: functional, organism-based; parameters: dose 0.25 mg/kg
[18] = test system: Plasmodium berghei yoelii; assay: Antimalarial activity against sporozoite stage of Plasmodium berghei yoelii infected in mouse assessed as survival at 160 mg/kg, sc after 30 days; format: functional, organism-based; parameters: dose 160 mg/kg; method in brief: as §1
[19] = test system: Plasmodium berghei yoelii; assay: Antimalarial activity against sporozoite stage of Plasmodium berghei yoelii infected in mouse assessed as survival at 10 mg/kg, po after 30 days; format: functional, organism-based; parameters: dose 10 mg/kg; method in brief: as §1

## CC/C(C)=C\c1ccnc2c(NC(C)CCCN)cc(OC)cc12 (stereo unspecified)
Leishmania donovani
  Activity: inactive

## C/C=C/c1ccnc2c(NC(C)CCCN)cc(OC)cc12.O=C(O)/C=C/C(=O)O (stereo unspecified)
[1]
  Activity: inactive
Plasmodium cynomolgi [2]
  Activity: inactive
Plasmodium cynomolgi [3]
  Activity: inactive
Plasmodium cynomolgi [4]
  Time: 8 days
Plasmodium cynomolgi [5]
  Time: 18 days
Leishmania donovani
  Activity: inactive

## CC/C=C/c1ccnc2c(NC(C)CCCN)cc(OC)cc12.O=C(O)/C=C/C(=O)O (stereo unspecified)
Plasmodium berghei [6]
  MSD: 6.5 days
Plasmodium berghei [7]
  MSD: 3.1 days
Plasmodium berghei [8]
  MSD: 5.1 days
Plasmodium cynomolgi [2]
  Activity: inactive
[9]
  Activity: inactive
[10]
  Activity: inactive
Plasmodium berghei [11]
  MSD: 9.5 days
Plasmodium cynomolgi [3]
  Activity: inactive
Plasmodium cynomolgi [4]
  Time: 6 days
Plasmodium cynomolgi [5]
  Time: 10 days
Plasmodium berghei [12]
  MSD: 10.3 days
Plasmodium berghei [13]
  MSD: 7.5 days
Leishmania donovani
  Activity: inactive

## COc1cc(NC(C)CCCN)c2nccc(CC3CCCCC3)c2c1.O=C(O)/C=C/C(=O)O (stereo unspecified)
Plasmodium cynomolgi [2]
  Activity: inactive
Plasmodium cynomolgi [3]
  Activity: inactive
Plasmodium cynomolgi [4]
  Time: 6 days
Plasmodium cynomolgi [5]
  Time: 7 days
Leishmania donovani
  Activity: inactive

## CCCc1ccnc2c(NC(C)CCCN)cc(OC)cc12.O=C(O)/C=C/C(=O)O (stereo unspecified)
Plasmodium cynomolgi [2]
  Activity: inactive
Plasmodium cynomolgi [3]
  Activity: inactive
Plasmodium cynomolgi [4]
  Time: 7 days
Plasmodium cynomolgi [5]
  Time: 23 days
Leishmania donovani
  Activity: inactive

## Br.COc1cc(NC(C)CCCN)c2nccc(/C=C/CC3CCCCC3)c2c1 (stereo unspecified)
Plasmodium berghei [6]
  MSD: 0.9 days
Plasmodium berghei [7]
  MSD: 0.4 days
Plasmodium berghei [11]
  MSD: -0.4 days
Leishmania donovani
  Activity: inactive

## CCCCc1ccnc2c(NC(C)CCCN)cc(OC)cc12.O=C(O)/C=C/C(=O)O (stereo unspecified)
[1]
  Activity: inactive
Plasmodium cynomolgi [2]
  Activity: inactive
[10]
  Activity: inactive
Plasmodium cynomolgi [3]
  Activity: inactive
Plasmodium cynomolgi [4]
  Time: 5 days
Plasmodium cynomolgi [5]
  Time: 22 days
Leishmania donovani
  Activity: inactive

## COc1cc(NC(C)CCCN)c2ncccc2c1 (stereo unspecified) [PRIMAQUINE]
Plasmodium berghei [6]
  MSD: 9.4 days
Plasmodium berghei [7]
  MSD: 4 days
Plasmodium berghei [8]
  MSD: 5 days
Mus musculus [14]
  Activity: Toxic
Mus musculus [15]
  Activity: Toxic

## C/C=C\c1ccnc2c(NC(C)CCCN)cc(OC)cc12.O=C(O)/C=C/C(=O)O (mixture of isomers)
Plasmodium cynomolgi [2]
  Activity: inactive
Plasmodium cynomolgi [16]
  Activity: inactive
[10]
  Activity: inactive
Plasmodium cynomolgi [3]
  Activity: inactive
Plasmodium cynomolgi [4]
  Time: 6 days
Plasmodium cynomolgi [5]
  Time: 6 days
Plasmodium cynomolgi [17]
  Activity: inactive
Leishmania donovani
  Activity: inactive

## CCC(C)Cc1ccnc2c(NC(C)CCCN)cc(OC)cc12.O=C(O)/C=C/C(=O)O (stereo unspecified)
Plasmodium cynomolgi [2]
  Activity: inactive
Plasmodium cynomolgi [3]
  Activity: inactive
Plasmodium cynomolgi [4]
  Time: 7 days
Plasmodium cynomolgi [5]
  Time: 9 days
Leishmania donovani
  Activity: inactive

## COc1cc(NC(C)CCCN)c2nccc(/C=C/C3CCCCC3)c2c1 (stereo unspecified)
[18]
  Activity: inactive
[1]
  Activity: inactive
[19]
  Activity: inactive
Leishmania donovani
  Activity: inactive

## COc1cc(NC(C)CCCN)c2nccc(CCCC3CCCCC3)c2c1.O=C(O)/C=C/C(=O)O (stereo unspecified)
Plasmodium berghei [6]
  MSD: 0.4 days
Plasmodium berghei [7]
  MSD: 0.3 days
Plasmodium cynomolgi [2]
  Activity: inactive
Plasmodium berghei [11]
  MSD: 0.9 days
Plasmodium cynomolgi [3]
  Activity: inactive
Plasmodium cynomolgi [4]
  Time: 6 days
Plasmodium cynomolgi [5]
  Time: 8 days
Leishmania donovani
  Activity: inactive

## COc1cc(NC(C)CCCN)c2nccc(CCC3CCCCC3)c2c1.O=C(O)/C=C/C(=O)O (stereo unspecified)
Plasmodium berghei [8]
  MSD: 0.3 days
Plasmodium berghei [12]
  MSD: 0.5 days
Plasmodium berghei [13]
  MSD: 0.3 days
Leishmania donovani
  Activity: inactive

## COc1cc(NC(C)CCCN)c2nccc(C=C(C)C)c2c1 (stereo unspecified)
Leishmania donovani
  Activity: inactive
